Experimental data as given in ChEMBL document CHEMBL5038571, “Design and Synthesis of EZH2-Based PROTACs to Degrade the PRC2 Complex for Targeting the Noncatalytic Activity of EZH2” (J Med Chem, 2021).
Active and inactive are the calls of the source. The calls are words filed in the database; no cut-off is given here.

Legend:
[1] = target: T1, Protein cereblon/Histone-lysine N-methyltransferase EZH2 (Homo sapiens) (UniProt Q15910+Q96SW2); assay: PROTAC activity at CRBN E3 ligase/EZH2 in PRC2 complex in human WSUDLCL2 cells assessed as downregulation of RbAp48 expression at 1 uM pretreated with MG-132 for 4 hrs followed by compound addition and measured after 48 hrs by Western blot analysis; assay type: cell-based
Procedure, shortened: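 WSU-DLCL-2 cells pretreated 4 h with the named inhibitor, then compound added and incubated a further 48 h. EZH2, SUZ12, EED and RbAp48 measured by western blot (nitrocellulose transfer, skim-milk block, primary antibody overnight at 4 °C, chemiluminescent detection).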

[2] = target: T1, Protein cereblon/Histone-lysine N-methyltransferase EZH2 (Homo sapiens); assay: PROTAC activity at CRBN E3 ligase/EZH2 in PRC2 complex in human WSUDLCL2 cells assessed as increase in EZH2 ubiquitination at 1 uM measured after 48 hrs by co-immunoprecipitation assay; assay type: cell-based
Procedure, shortened: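 WSU-DLCL-2 cells treated with 1 μM compound for 48 h and lysed in RIPA buffer. Lysates incubated with antibodies overnight at 4 °C, then 3 h with Protein G agarose beads at 4 °C. Proteins eluted in IP buffer and ubiquitination of the target probed by immunoblot.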

[3] = system: NCI-H1299; assay: Antiproliferative activity against EZH2-knockdown human NCI-H1299 cells assessed as inhibition of cell growth at 10 uM treated for 9 days by optical microscopic analysis; assay type: functional, cell-based; settings: time 9.0 day
Procedure, shortened: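 Cells seeded at 5 × 10³ per well, grown 24 h, then exposed to compound at 10 μM for 9 days with medium refreshed. Cells were photographed and counted on days 1, 3, 5, 7 and 9. For lines 1-2, EZH2-targeting or control shRNA was induced in the cells. Mean SD of three independent experiments; t-test against control.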

T1 sequence (Q15910 whole entry, looked up): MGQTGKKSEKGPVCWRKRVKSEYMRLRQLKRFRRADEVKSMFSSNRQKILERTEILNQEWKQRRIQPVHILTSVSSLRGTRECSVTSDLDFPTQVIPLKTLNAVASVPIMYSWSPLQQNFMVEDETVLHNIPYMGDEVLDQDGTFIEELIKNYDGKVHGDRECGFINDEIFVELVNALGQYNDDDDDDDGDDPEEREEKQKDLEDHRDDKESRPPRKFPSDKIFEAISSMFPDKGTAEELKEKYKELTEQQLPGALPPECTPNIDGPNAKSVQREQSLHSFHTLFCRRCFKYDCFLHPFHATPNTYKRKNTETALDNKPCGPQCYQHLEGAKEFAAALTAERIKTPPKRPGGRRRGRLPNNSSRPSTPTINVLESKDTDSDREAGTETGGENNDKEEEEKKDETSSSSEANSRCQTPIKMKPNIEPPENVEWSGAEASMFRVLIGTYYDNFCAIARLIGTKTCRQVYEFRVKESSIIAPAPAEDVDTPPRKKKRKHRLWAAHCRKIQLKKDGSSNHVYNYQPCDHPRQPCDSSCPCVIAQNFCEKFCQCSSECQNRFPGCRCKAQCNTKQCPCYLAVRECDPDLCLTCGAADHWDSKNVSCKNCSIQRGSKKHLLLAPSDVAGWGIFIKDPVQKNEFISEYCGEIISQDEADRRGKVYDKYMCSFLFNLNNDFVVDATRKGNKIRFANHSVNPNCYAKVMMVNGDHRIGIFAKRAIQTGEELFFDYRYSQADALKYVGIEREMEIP
T1 sequence (Q96SW2 whole entry, looked up): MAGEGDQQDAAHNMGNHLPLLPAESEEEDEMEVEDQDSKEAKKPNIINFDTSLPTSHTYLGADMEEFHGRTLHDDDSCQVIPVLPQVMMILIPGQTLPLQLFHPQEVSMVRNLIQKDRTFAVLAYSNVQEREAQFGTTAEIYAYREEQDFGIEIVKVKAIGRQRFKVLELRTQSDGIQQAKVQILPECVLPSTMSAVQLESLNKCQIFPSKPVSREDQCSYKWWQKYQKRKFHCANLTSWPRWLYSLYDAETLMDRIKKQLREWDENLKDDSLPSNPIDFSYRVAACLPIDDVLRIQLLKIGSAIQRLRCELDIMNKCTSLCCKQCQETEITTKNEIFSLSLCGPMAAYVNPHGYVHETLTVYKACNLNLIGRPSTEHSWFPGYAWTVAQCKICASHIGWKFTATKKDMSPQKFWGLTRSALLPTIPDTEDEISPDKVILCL

## CCN(c1cc(-c2ccc(CN3CCN(CCCCCCCOc4cccc5c4C(=O)N(C4CCC(=O)NC4=O)C5=O)CC3)cc2)cc(C(=O)NCc2c(C)cc(C)[nH]c2=O)c1C)C1CCOCC1 (stereo not drawn)
[1]
  Activity: inactive
[2]
  Activity: Active
[3]
  Activity: Active
